DDE Tn6 FP inh: disrupts Tn6 cyclic peptide binding to fibrin D-Dimer-E complex; P02675; actives 0.21% (n = 370,000); inhibition, % at 8.3 µM; AID 720509; Fibrin DD(E) TRITC-Tn6 fluorescence polarization displacement;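 active = inhibition above a per-campaign cutoff: mean of compounds within control limits plus 3 SD, cut at about 15% in these data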;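 also: 0% = median of all compound wells on the plate and 100% = blocking peptide control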
CendR NRP1 mod: alters CendR peptide binding to human NRP-1. actives 0.85% (n = 360,000). FAM-RPARPAR peptide binding to NRP-1, fluorescence polarization. inhibition, % at 25 µM. AID 602438;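 active = inhibition or corrected inhibition above about 18%, plus a signal ratio from 0.5 to 1.5, limit read from the data, passing the limit was not always enough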
DDE Tn7 FP inh: DD(E)-Tn7 binding inhibition, primary FP screen; FP displacement of FITC-Tn7 peptide from fibrin DD(E); 0% = median of compound wells per plate; inhibition, % at 8.3 µM; actives 0.13% (n = 370,000);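 active = inhibition above the mean of compounds falling within the control limits plus 3 SD of them, cut at about 14% in these data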;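 also: 0% = plate median of compound wells and 100% = 10 µM Aha-Tn7 peptide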
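assay system = human clot-derived fibrin DD(E) complex | quantity = Fibrin-DD(E) at 2 µM final | timing = 10 min preincubation, 3 h with tracer, room temperature | signal = fluorescence polarization | measure = percent inhibition | benchmarks = high control wells with 10 µM unlabelled Aha-Tn7 peptide (full inhibition) | replicates = singlicate testing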
PLCg1 inh: PLC-gamma1 (human) inhibition, primary screen; P19174; purified PLC-gamma1, fluorogenic substrate, fluorescence; actives 0.84% (n = 370,000); inhibition, % at 12.2 µM; in the data active = inhibition above about 9.5%
Target sequence (P19174 whole entry, looked up): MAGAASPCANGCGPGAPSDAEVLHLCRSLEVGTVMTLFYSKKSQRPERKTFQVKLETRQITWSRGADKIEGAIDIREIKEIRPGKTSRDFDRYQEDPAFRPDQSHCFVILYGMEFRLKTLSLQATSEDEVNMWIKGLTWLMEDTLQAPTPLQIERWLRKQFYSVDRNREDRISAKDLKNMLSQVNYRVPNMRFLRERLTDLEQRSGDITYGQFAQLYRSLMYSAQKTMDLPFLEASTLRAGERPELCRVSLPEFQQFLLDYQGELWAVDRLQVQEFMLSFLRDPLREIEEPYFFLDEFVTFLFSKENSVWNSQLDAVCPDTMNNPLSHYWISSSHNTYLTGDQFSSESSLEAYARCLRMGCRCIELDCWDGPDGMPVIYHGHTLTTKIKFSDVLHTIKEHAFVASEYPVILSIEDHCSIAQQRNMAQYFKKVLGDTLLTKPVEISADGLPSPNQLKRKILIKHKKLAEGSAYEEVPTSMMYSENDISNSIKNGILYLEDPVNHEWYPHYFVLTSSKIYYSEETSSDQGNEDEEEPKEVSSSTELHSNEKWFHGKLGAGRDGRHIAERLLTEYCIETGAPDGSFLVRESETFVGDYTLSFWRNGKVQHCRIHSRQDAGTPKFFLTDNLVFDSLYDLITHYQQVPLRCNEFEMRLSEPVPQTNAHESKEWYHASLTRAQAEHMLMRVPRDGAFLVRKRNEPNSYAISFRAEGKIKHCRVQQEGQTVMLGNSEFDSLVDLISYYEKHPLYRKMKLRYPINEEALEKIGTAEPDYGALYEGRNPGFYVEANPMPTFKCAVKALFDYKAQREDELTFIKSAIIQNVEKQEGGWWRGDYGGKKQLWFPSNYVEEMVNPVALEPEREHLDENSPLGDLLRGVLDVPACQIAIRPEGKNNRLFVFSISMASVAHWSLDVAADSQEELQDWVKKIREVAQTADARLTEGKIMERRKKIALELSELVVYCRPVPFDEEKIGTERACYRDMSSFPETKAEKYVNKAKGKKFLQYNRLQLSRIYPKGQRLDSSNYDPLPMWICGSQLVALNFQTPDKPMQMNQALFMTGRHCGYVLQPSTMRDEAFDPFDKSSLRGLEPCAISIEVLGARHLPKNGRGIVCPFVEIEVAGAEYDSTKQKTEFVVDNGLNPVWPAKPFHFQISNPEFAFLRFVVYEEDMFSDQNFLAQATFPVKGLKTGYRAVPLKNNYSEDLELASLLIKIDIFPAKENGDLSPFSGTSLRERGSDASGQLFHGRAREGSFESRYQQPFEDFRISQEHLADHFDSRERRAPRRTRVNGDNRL
PLC-beta3 inh: blocks human PLC-beta3 enzyme activity | AID 720704 | actives 0.18% (n = 370,000) | inhibition, % at 12.2 µM | Purified PLC-beta3, fluorogenic substrate, fluorescence; in the data active = inhibition above about 11%;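 also: 0% = median of compound wells on plate and 100% = full blocker control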
KLK7 zymogen act: activators of human kallikrein-7 zymogen; P49862; purified proKLK7, EDANS-DABCYL substrate fluorescence; 100% is mature enzyme control, 0% vehicle; activation, % at 7 µM; actives 0.9% (n = 370,000); AID 652039;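 active = activation above the mean of all tested compounds plus 3 SD, computed per campaign excluding outliers beyond control limits, cut at about 13% in these data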
* hit, by the source's call; i = inactive; nt = not tested or not shown. Sampled rows, rich in hits. Any-hit rate of the full collection: about 3%.

SMILES	DDE Tn6 FP inh	CendR NRP1 mod	DDE Tn7 FP inh	PLCg1 inh	PLC-beta3 inh	KLK7 zymogen act
Cc1cc(C(=O)CN2C(=O)C3CC=CCC3C2=O)c(C)n1-c1ccccc1 (stereo unspecified)	7.3	29.3*	2.7	3.6	1.5	0.1
COC(=O)[C@H]1C[C@@]2(C)c3ccccc3N(S(=O)(=O)c3ccccc3)[C@H]2N1C(=O)CNC1CCCCC1	-4.6	nt	-7.5	4.9	2.5	-0.1
CC(=O)Nc1ccc(NC(=O)COC(=O)c2ccc(S(=O)(=O)NCc3ccco3)cc2)cc1	6.3	9.5	-4.4	1.3	1.0	0.0
Cc1ccc(S(=O)(=O)N2CCC(=O)N(CCOC(=O)Nc3cc(C)cc(C)c3)CC2)cc1	4.1	13.7	1.9	-1.8	2.3	0.3
CCCNC(=S)Nc1ccc(CC(=O)OC)cc1	1.5	23.5*	7.8	3.8	1.2	-0.5
Cn1c(Cn2c(=O)sc3ccccc32)nnc1SCC(=O)N1CCN(c2ccccc2)CC1	-0.2	27.0*	-4.2	2.6	5.0	0.4
COC(=O)C1=C(C)N(C)C(=NCc2ccccc2C(F)(F)F)NC1CCc1ccccc1 (stereo unspecified)	1.7	nt	-13.7	0.2	2.4	0.5
COC(=O)c1ccc(NCc2c(O)ccc(O)c2Br)cc1Cl	-11.4	-9.6	5.8	9.8*	1.8	0.2
CCn1c(SCC(=O)Nc2ccc(NC(=O)c3ccco3)cc2)nnc1-c1cccs1	-5.7	0.3	1.4	7.6	3.8	99.8*
Nn1c(SCc2ccccc2)nc2c(cnn2-c2ccccc2)c1=O	4.1	22.3*	3.7	-0.5	-0.1	-0.4
O=C(CNCc1ccccc1Cl)Nc1ccc2c(c1)OCCO2	-5.5	6.8	1.4	0.5	-10.2	0.3
CCCCN1CC[C@H]2C=CC[C@@H](C(=O)Nc3ccccc3)[C@H]2C1=O	-3.8	32.3*	-1.0	0.3	3.4	0.2
COc1cc2c(cc1NC(=O)CSc1nnc(COc3ccccc3)n1Cc1ccco1)oc1ccccc12	1.1	nt	2.6	-1.0	-0.9	-1.3
Cc1cccc(-c2cccc3c4c([nH]c23)[C@@H]2C[C@H](N(C)C(=O)Nc3ccccc3C)[C@H]([C@H](C)O)C(=O)N2CC4)c1	-6.1	nt	-4.0	-17.6	-17.0	-0.3
CNC(=O)COC(=O)c1cc(-c2ccco2)nc2ccccc12	0.0	-1.4	-4.8	i	i	130.5*
COC(=O)CN1CCN(C(=O)c2nocc2C)CC1	5.5	nt	7.1	-2.3	-0.4	0.1
CCOC(=O)C1=NOC(Cn2cc(C#N)c(=O)n(C)c2=O)C1 (stereo unspecified)	-3.3	36.4*	0.5	-0.7	0.3	0.4
CCOc1ccc(CN(C)C(=O)c2ccc(S(=O)(=O)N(C)c3ccccc3OC)cc2)cc1	-3.5	-9.3	-7.2	10.1*	-2.4	0.0
O=C(CCCNC(=O)/C(=C\c1ccc(F)cc1)NC(=O)c1ccccc1)OCc1ccccc1	-7.1	30.7*	-4.9	-7.9	-5.6	-0.8
COc1ccc(CN2CC[C@H]3C=CC[C@@H](C(=O)NCCc4ccccc4)[C@H]3C2=O)cc1OC	-3.0	23.6*	-5.0	1.9	-0.2	0.5
CN(Cc1ccccc1)S(=O)(=O)c1cccc(C(=O)OCc2cccc([N+](=O)[O-])c2)c1	-4.4	nt	2.3	0.3	-0.7	0.3
C=CCN1C(=O)[C@@H](CC(=O)NCc2ccccc2)[C@]2(C(=O)OCC)CCCCC/C=C/12	-5.4	nt	7.1	-2.9	1.0	-0.2
CCN1C(=O)C(=O)c2cc(C)ccc21	-5.8	33.7*	-11.5	-2.0	-8.4	0.8
O=C(Nc1ccccc1)Nc1ccccc1C(=O)NCc1ccccc1	2.1	5.2	11.1	-40.5	-53.1	-0.4
CC(=O)n1c2ccccc2c2c1c1ccccc1n2C	7.4	38.5*	-0.3	-5.2	-1.8	-0.3
SMILES	DDE Tn6 FP inh	CendR NRP1 mod	DDE Tn7 FP inh	PLCg1 inh	PLC-beta3 inh	KLK7 zymogen act
Cc1ccccc1Oc1ccc2c(c1)[C@@H]1C[C@H](N(C)C(=O)Nc3cc(Cl)cc(Cl)c3)[C@H]([C@H](C)O)C(=O)N1CC2	2.2	35.1*	4.7	1.8	-3.1	0.2
CCCNC(=O)Nc1ccc2c(c1)C(=O)N(C)[C@H]1CC[C@@H](CC(=O)OC)O[C@H]1CO2	5.1	nt	5.5	-1.1	-0.9	0.4
COCCCNC(=O)C[C@@H]1C(=O)N2CCCC3=C2[C@@]1(C(=O)OC)CCCC3	-6.7	nt	-7.4	1.3	1.4	-0.1
COc1cccc(Cn2cc(COC(=O)N3CCCC3)nn2)c1	4.1	nt	0.9	1.7	-3.9	0.2
C[C@@H]1CCCN1c1cccc2c1S(=O)(=O)N1CC[C@H](C1)O2	6.1	nt	4.0	-1.6	1.1	-0.2
O=C(NCC1CC1)C1(S(=O)(=O)c2ccccc2)CC=CC1	2.0	20.7*	-4.6	2.0	-30.3	0.9
Cc1ccccc1Oc1ccc2c(c1)[C@@H]1C[C@H](N(C)C(=O)NC3CCCCC3)[C@H]([C@H](C)O)C(=O)N1CC2	3.6	8.3	0.5	0.6	-6.1	0.0
O=[N+]([O-])c1ccc(-n2nnnc2CN2CCCCC2)cc1	-6.9	24.2*	-4.1	2.4	3.6	-0.3
Cc1cc(-c2ccc(S(=O)(=O)NCc3ccc(Cl)cc3)cc2)on1	-6.8	28.3*	-8.0	0.1	-4.0	0.7
O=c1c2cn[nH]c2nc(SCc2cc(=O)n3cc(Br)ccc3n2)n1-c1ccc(Br)cc1	3.4	32.3*	4.6	-3.8	-11.0	-4.3
COCCCn1c(C(=O)NCCC2=CCCCC2)cc2c(=O)n3cccc(C)c3nc21	-0.5	-4.2	1.2	-42.8	-73.2	-2.7
Cc1ccc(C)n1-c1ccc(-c2nnco2)cc1	nt	-6.5	nt	nt	nt	nt
CCc1ccccc1Nc1ncnc2ccccc12	2.7	-6.4	-3.1	0.6	-8.4	0.6
O=C(NC1CCCCN(Cc2cccc(C(F)(F)F)c2)C1=O)c1cccc(F)c1 (stereo unspecified)	1.1	nt	-0.9	0.8	0.1	0.6
